Bioassay records deposited in PubChem BioAssay by SRMLSC.
This excerpt belongs to a sample that is enriched for hits.
H69AR inhibit – blocks growth of human H69AR lung tumor cells. 85,000 tested, 6% active. AID 598. H69AR lung tumor viability, ATP luminescence, 72 h; hits give low values. viability, % at 10 µM;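 active means viability at or below 40%; inactive means viability above 40%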;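 further: multidrug resistant small cell line overexpressing MRP-1 efflux transporter; 100% = mean luminescence of untreated control wells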
HUVEC prolif 384 – blocks proliferation of human endothelial cells. HUVEC proliferation, CellTiter-Glo luminescence, 72 h; hits give low values. viability, % at 10 µM (by protocol). AID 648. 86,000 tested, 1.1% active;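 active means viability at or below 30%; inactive means viability above 30%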;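 further: 100% = median luminescence of DMSO-only cell control wells on each plate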
HCT116 PTEN-null – PTEN-deleted cell growth suppression; HCT116 PTEN-null viability, CellTiter-Glo, 60 h; hits give low values; viability, % at 10 µM; 140,000 tested, 1.2% active;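 active means viability at or below a set limit, 4 SD under the median of all tested compounds, cut at about 3.7% in these data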;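 further: PTEN knockout HCT116 line with beta catenin targeted HCT116 as companion control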
bCat KO growth – beta-catenin-lacking colon tumor cell growth suppression | AID 818 | viability, % at 10 µM | HCT116 beta-catenin knockout viability, CellTiter-Glo, 60 h; hits give low values | 140,000 tested, 1.5% active;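 active means viability at or under a set limit, the compound median less 4 SD, cut at about 6% in these data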;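 further: 0% = Hyamine 1622 control at 20 µM and 100% = untreated cell control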
Lung fibro prol – blocks proliferation of human lung fibroblasts. LL 47 human lung fibroblast viability, ATP luminescence; hits give low values. viability, % at 10 µM. 85,000 tested, 1.1% active;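 active means viability at or below 50% in the single dose screen; inactive means viability above 50%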;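 further: compound exposure lasted 72 h before the ATP readout; 100% = median luminescence of untreated cell-only wells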
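Assay system: human lung fibroblast line LL 47, low passage. Input: 1,150 fibroblasts seeded per well. Times: overnight cell rest, 72 h compound treatment at 37 °C. Evaluation: % viability of median cell-only signal. Technique: luminescent ATP detection, CellTiter-Glo. Control set: cell-only wells, no compound.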
* marks the source's active call; other numbers are inactive results; / = not tested or not shown.

SMILES | H69AR inhibit | HUVEC prolif 384 | HCT116 PTEN-null | bCat KO growth | Lung fibro prol
COc1ccccc1NS(=O)(=O)c1ccc(NC(C)=O)cc1 | 95.4 | 95.6 | 85.6 | 91.5 | 104.8
COc1ccc2c(c1)OCC1=C2CCC2(C)C(=O)CC=C12 (configuration not stated) | 10.9* | 76.8 | 53.7 | 56.5 | 92.8
O=C(CCS(=O)(=O)c1ccccc1)Nc1nc2c(s1)COc1ccccc1-2 | 2.0* | 57.9 | 1.8* | 3.1* | 49.8*
CCC(C)(C#CCN1CCCCC1)OCCC#N (configuration not stated) | / | / | 94.1 | 89.3 | /
CCOC(=O)c1cc(=O)c2c([N+](=O)[O-])ccc(OC)c2o1 | / | / | 94.9 | 91.8 | /
Cc1ccc(C2CC2C(=O)NNC(=S)Nc2cccc(C)c2)cc1 (configuration not stated) | 61.9 | 86.3 | 94.8 | 88.9 | 91.6
COc1ccc(Oc2c(Cl)cnn(-c3ccc(Cl)c(Cl)c3)c2=O)cc1 | / | / | 0.7* | 1.0* | /
CCCC(=O)Nc1sc(C)c(-c2ccc(C(C)CC)cc2)c1C#N (configuration not stated) | / | / | 88.9 | 90.8 | /
O=C(CSc1c2c(nc3cc(Cl)ccc13)CCCC2)NCc1ccco1 | 2.2* | 75.8 | 61.7 | 68.0 | 76.1
CC(C)C[C@H](N)c1nnc(S(=O)(=O)Cc2ccc(F)cc2)o1 | 5.9* | 100.1 | 91.2 | 87.9 | 67.5
CCCSc1cc(NCCOC(C)=O)c([N+](=O)[O-])c2nonc12 | / | / | 89.0 | 90.8 | /
O=C(Nc1cnn(Cc2ccc(Cl)cc2Cl)c1)c1cc(-c2cccs2)on1 | 19.4* | 66.4 | 86.4 | 100.3 | 97.1
c1ccc(-c2cc(-c3nnc4n3N=C(c3ccc5ccccc5c3)CS4)[nH]n2)cc1 | / | / | 1.9* | 6.1 | /
Cc1nc(SCC#N)c2c3c(sc2n1)CCC3 | 95.1 | 102.2 | 95.1 | 102.0 | 94.7
N#CC1=C(N)C(C#N)(C#N)C(c2ccncc2)C2CN(C(=O)OCc3ccccc3)CC=C12 (configuration not stated) | 7.7* | 66.6 | 82.1 | 81.2 | 80.2
O=C(N/N=C/c1ccc[nH]1)c1ccc([N+](=O)[O-])cc1 | / | / | 90.1 | 94.6 | /
CCOC(=O)CC(=O)CSc1nc(-c2ccccc2)cc(-c2ccccc2)c1C#N | / | / | 87.0 | 95.0 | /
CC(C)OC(=O)CCCNc1ccc([N+](=O)[O-])cc1[N+](=O)[O-] | / | / | 86.2 | 97.0 | /
CC1CCN(CC(=O)Nc2cccc(C(=O)Nc3cccc(C(F)(F)F)c3)c2)CC1 | / | / | 44.2 | 54.0 | /
C=C(C)COc1ccc(-c2nc(N)nc(C)c2Oc2ccccc2OC)c(O)c1 | 76.7 | 93.6 | 86.8 | 86.5 | 88.8
CC(Sc1nnc(NCc2ccccc2)s1)C(=O)Nc1ccc2c(c1)C(=O)c1ccccc1C2=O (configuration not stated) | / | / | 44.3 | 48.4 | /
O=C(CCN1C(=O)c2ccccc2C1=O)Nc1sc2c(c1C(=O)NCc1ccco1)CCCC2 | 57.9 | 81.4 | 101.4 | 106.5 | 104.0
Oc1oc(-c2ccccc2)nc1C=Nc1ccccc1 | 89.7 | 98.2 | 87.7 | 94.8 | 106.6
CCOC(=O)c1[nH]c2c(c1-c1ccccc1)C(=O)CC(c1ccccc1)C2 (configuration not stated) | / | / | 74.6 | 58.5 | /
CCN1CCN(Cc2nc3c(c(=O)[nH]c(=O)n3C)n2Cc2ccccc2Cl)CC1 | 76.9 | 93.4 | / | / | 91.2
SMILES | H69AR inhibit | HUVEC prolif 384 | HCT116 PTEN-null | bCat KO growth | Lung fibro prol
CCc1nnc(NC(=O)CSc2nnc(-c3ccccc3NC(=O)c3ccccc3)o2)s1 | 30.1* | 86.6 | 23.1 | 30.1 | 58.6
Cc1cc(NC(=O)CC(C)(C)C)nc2c1c(=O)oc1ccccc12 | 56.1 | 86.6 | 83.9 | 86.7 | 87.5
COc1ccc(/C=C/C(=O)C(C(N)=O)=C2SCCS2)cc1 | / | / | 59.3 | 49.5 | /
CCN(CC)CCCNC(=O)c1cc2c(-c3ccc(Cl)cc3)nn(C)c2s1 | 1.8* | 2.4* | 1.6* | 0.8* | 19.3*
CN(CC(=O)Nc1cccc2ccccc12)C(=O)/C=C/c1cccs1 | / | / | 85.7 | 99.5 | /
CCC(=O)Oc1ccc(/C(CC)=C(\CC)c2ccc(OC(=O)CC)cc2)cc1 | 10.4* | 55.2 | 32.4 | 33.9 | 69.6
O=C(N/N=C/c1ccc(O)c(O)c1)c1ccc(CSc2cccc3cccnc23)cc1 | 39.9* | 73.1 | 77.8 | 72.9 | 73.7
O=C(COc1ccc(/C=N/NC(=O)c2ccccc2)cc1)Nc1ccc([N+](=O)[O-])cc1 | / | / | 88.2 | 91.2 | /
O=C(OCc1ccc(F)cc1)c1ccc2c(c1)-c1ccccc1C2=O | / | / | 98.1 | 104.0 | /
COc1cccc(Oc2cnc(N)nc2-c2ccc(OC)cc2O)c1 | 16.6* | 77.6 | 14.2 | 20.0 | 58.6
COc1ccc(-c2nnc3n2N=C(c2ccccc2)CS3)cc1OC | 53.5 | 31.9 | / | / | 14.8*
CCn1c2c(c3cc(Br)ccc31)CCC/C2=N\O | 85.6 | 49.3 | 79.5 | 81.3 | 84.1
CCOc1cc(CNc2ccccc2SC)ccc1O | / | / | 90.6 | 94.5 | /
CC[C@H]1OC(=O)C[C@@H](O)[C@H](C)[C@@H](O[C@@H]2O[C@H](C)C[C@H](N(C)C)[C@H]2O)[C@@H](CC=O)C[C@@H](C)C(=O)C=C[C@]2(C)O[C@H]2[C@@H]1C | 25.4* | 80.4 | / | / | 37.9*
Oc1ccc(C=Nc2ccc(N3CCOCC3)cc2)c(O)c1 | 68.7 | 70.0 | 106.8 | 91.3 | 104.8
Cc1ccc(Cn2nnc3c(=O)n(CC(=O)NCc4ccc5c(c4)OCO5)cnc32)cc1 | 38.7* | 67.3 | 81.3 | 85.9 | 95.8
Cc1csc2ncc(C(=O)Nc3ccccc3Cl)c(=O)n12 | 28.8* | 64.5 | / | / | 82.2
COC(=O)c1[nH]c2c(c1C)C(=O)CC(c1ccccc1)C2 (configuration not stated) | 19.1* | 46.4 | 11.8 | 11.9 | 58.8
Cc1nnc2sc(-c3ccc(NC(=O)c4ccc(-c5ccc(Cl)cc5Cl)o4)cc3)nn12 | 8.2* | 28.4* | / | / | 59.1
Cc1cc(C)c(C)c(S(=O)(=O)NCc2ccc(C(=O)N3CCCCC3)cc2)c1C | 33.1* | 95.0 | 86.0 | 78.5 | 98.9
COc1ccc(/C=C2\CCc3ccccc3C2=O)cc1Cn1nc(C)cc1C | 14.6* | 86.7 | 12.5 | 17.2 | 79.5
O=C(CCl)N(c1ccc(Cl)cc1)c1c[nH]c2ccccc12 | 1.1* | 3.9* | 1.8* | 1.7* | 2.4*
c1ccc2c(c1)oc1c(Nc3ccc(CN4CCOCC4)cc3)ncnc12 | 3.5* | 5.4* | 21.7 | 23.0 | 97.9
COc1ccc(OC)c(C2CC(=O)c3c([nH]c(C(=O)OCC4CCCO4)c3C)C2)c1 (configuration not stated) | / | / | 33.9 | 32.5 | /
COc1ccc(/C=C/C(=O)c2ccc(NC(=O)c3cccs3)cc2)cc1OC | / | / | 1.8* | 1.4* | /
c1ccc(C2=Nn3c(nnc3-c3ccncc3)SC2)cc1 | 80.8 | 77.5 | 71.5 | 72.1 | 106.1
CC1=C(C(=O)Nc2ccccc2C)C(c2ccc(C)o2)NC(=S)N1 (configuration not stated) | / | / | 94.4 | 94.9 | /
Cn1c(=O)cc(SCC(=O)NCC2COc3ccccc3O2)c2ccccc21 (configuration not stated) | 82.5 | 102.2 | 99.3 | 92.6 | 39.6*
O=C(CSc1nc2c(c(=O)n1-c1ccc(Br)cc1)SCC2)Nc1nccs1 | 36.4* | 64.8 | 88.0 | 85.7 | 85.6
